Source: PubChem BioAssay (several laboratories)
A selection: hits, their analogues and other compounds. The true share with any hit is near 4.8%.
UCH37 DUB inh: inhibitors of human UCH37 deubiquitinase, primary screen, biochemical, Ub-AMC cleavage, fluorescence; inhibition, % (concentration not given with the values); hit rate 0.33% among 330,000; AID 588478, 2011; purified proteasome/UCH37;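 active means mean inhibition over replicate wells above about 20%, limit read from the data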;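 further: 0% = compound-free wells with enzyme and 100% = wells lacking proteasome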
Target sequence (Q9Y5K5 whole entry, looked up): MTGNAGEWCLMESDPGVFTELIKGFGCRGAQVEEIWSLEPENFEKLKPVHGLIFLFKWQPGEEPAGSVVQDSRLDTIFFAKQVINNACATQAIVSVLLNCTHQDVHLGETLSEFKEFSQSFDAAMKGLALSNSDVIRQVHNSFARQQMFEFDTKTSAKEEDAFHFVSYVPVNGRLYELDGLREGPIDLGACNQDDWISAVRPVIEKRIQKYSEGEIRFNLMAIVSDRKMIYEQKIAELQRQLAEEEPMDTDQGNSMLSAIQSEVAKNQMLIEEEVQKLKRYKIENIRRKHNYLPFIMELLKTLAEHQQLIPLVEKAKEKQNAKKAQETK
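assay system = human UCH37 enzyme supplied as purified proteasome complex | amount = proteasome at 0.15 nM in the dispensed enzyme solution | schedule = 30 min compound-proteasome preincubation then 25 min substrate reaction, room temperature | measured by = fluorescence, ex 355 nm, em 460 nm | benchmarks = no-proteasome wells (full inhibition) and compound-free wells (no inhibition)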
ALR inh: inhibitors of human ALR sulfhydryl oxidase, primary screen, biochemical, H2O2 detection, HRP-luminol luminescence, single point; purified ALR, DTT oxidation; AID 485317, 2010; FAD-linked sulfhydryl oxidase ALR (Homo sapiens), P55789; hit rate 3.8% among 290,000; inhibition, % (test concentration not listed);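 active means mean replicate inhibition above about 79%, with every replicate also reaching it, limit read from the data; inconclusive means only one of the two criteria met; inactive means mean below limit and not every replicate reaching it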
Calb FLC: C. albicans growth inhibition with fluconazole, primary screen, CaCi-2 strain, Alamar Blue fluorescence; growth inhibition, % (no concentration beside the values); C. albicans CaCi-2 + fluconazole, 48 h; hit rate 0.57% among 300,000;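 active means growth inhibition above about 58% in most replicates, limit read from the data, passing the limit was not always enough; inconclusive means exactly half the replicates above a set limit; inactive means most replicates below a set limit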;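 further: all wells also contain fluconazole at 8 µg/ml as a sub-toxic cotreatment; 0% = median of DMSO wells and 100% = median of geldanamycin control wells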
NALP1 yeast inh: NALP1 inflammasome inhibitors in reconstituted yeast, colorimetric, S. cerevisiae, triplicate retest | inhibition, % at 10 µM | S. cerevisiae NALP1/ASC/caspase-1 growth, X-gal OD620, 72 h | hit rate 0.61% among 280,000; in the data active means inhibition mostly above about 24%, no sharp cut-off; inactive means mostly below about 32%
ATG4B inh: ATG4B protease inhibitors, primary screen, biochemical, fluorescence, uHTS. ATG4B cleavage of LC3-PLA2, NBD-HPC fluorescence, 1 h. inhibition, % at 8.33 µM. Cysteine protease ATG4B (Homo sapiens), Q9Y4P1. hit rate 0.51% among 340,000. AID 504462, 2011; in the data active means inhibition above about 40%
NLRP3 yeast inh: NALP3 inflammasome inhibitors in reconstituted yeast, primary screen, luminescence, uHTS | Yeast reconstituted NLRP3/ASC/caspase-1, beta-gal luminescence, 24 h | inhibition, % at 10 µM | hit rate 0.39% among 330,000 | AID 2825, 2010;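 active means inhibition of 50% or more; inactive means inhibition below 50%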;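 further: plate controls were induced DMSO wells for no effect and uninduced yeast grown without galactose for full effect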
Numbers without * were called inactive.

Screening COc1cc(-c2nc(C(=O)NCC3CCCO3)cc3c2[nH]c2ccccc23)cc(OC)c1OC (centres undefined) returned UCH37 DUB inh -50, ALR inh 99*, Calb FLC 47, NALP1 yeast inh 6, ATG4B inh -59 and NLRP3 yeast inh 9.
Screening O=C(C1CCC(=O)N1Cc1ccccc1Cl)N1CCN(c2ccc(F)cc2)CC1 (centres undefined) returned UCH37 DUB inh -2, ALR inh 97*, Calb FLC 1, NALP1 yeast inh -7, ATG4B inh 2 and NLRP3 yeast inh -2.
Screening CC(Cc1ccccc1)=NNC(=O)CNC(=O)c1ccccc1F returned UCH37 DUB inh 2.
For Cc1ccc(NC2=CC(=O)CC(C)(C)C2)cc1F the results were UCH37 DUB inh 4, ALR inh -7, Calb FLC 18, NALP1 yeast inh 27, ATG4B inh 0 and NLRP3 yeast inh 5.
`CCC1C(=O)N=C(SCC(=O)Nc2ccc(C(=O)OC)cc2)NC1=O` (centres undefined) gave UCH37 DUB inh 3, ALR inh 99*, Calb FLC 1, NALP1 yeast inh 11, ATG4B inh 0 and NLRP3 yeast inh 3.
Screening NNC(=O)c1ccc(COc2cccc3cccnc23)cc1 returned UCH37 DUB inh 3, ALR inh 98*, Calb FLC inconclusive, NALP1 yeast inh -31, ATG4B inh -1 and NLRP3 yeast inh 13.
COc1ccc(C=NNC(=O)c2cc(-c3cccnc3)nc3ccccc23)c(OC)c1 was read as UCH37 DUB inh -34.
`CN(C)c1ccc(NS(=O)(=O)c2ccc(Cl)cc2)cc1` gave UCH37 DUB inh 5, Calb FLC 10, NALP1 yeast inh 10, ATG4B inh -9 and NLRP3 yeast inh 31.
`Cc1cc(N=Nc2ccc(Cl)cc2)cc(CN2CCCC2)c1O` gave UCH37 DUB inh 5, ALR inh 99*, Calb FLC 3, NALP1 yeast inh -10, ATG4B inh 0 and NLRP3 yeast inh 11.
Screening Cc1ccc(-c2cc(C(=O)N3CCCc4ccccc43)c3ccccc3n2)cc1 returned UCH37 DUB inh 0, ALR inh -31, Calb FLC 5, NALP1 yeast inh 15, ATG4B inh 0 and NLRP3 yeast inh 3.
`O=C(O)c1ccc(N/N=C2/CCSc3ccc(F)cc32)cc1` gave ALR inh 98*, Calb FLC -2, NALP1 yeast inh 9, ATG4B inh -1 and NLRP3 yeast inh 28.
CC1CCc2sc3ncnc(N4CCOCC4)c3c2C1 (centres undefined) was read as UCH37 DUB inh 1, ALR inh 2, Calb FLC 5, NALP1 yeast inh 4, ATG4B inh -12 and NLRP3 yeast inh -4.
O=C(Nc1ccc2[nH]c(=S)sc2c1)c1ccccc1 was read as UCH37 DUB inh 9, ALR inh 99*, Calb FLC -10, NALP1 yeast inh 16, ATG4B inh -3 and NLRP3 yeast inh 18.
`Cc1ccc(NC(=O)Cn2cccc2)cc1C` gave UCH37 DUB inh 3, ALR inh 5, Calb FLC 0, NALP1 yeast inh -4, ATG4B inh 6 and NLRP3 yeast inh 13.
O=C(CNC(=O)c1cccc(F)c1)NN=Cc1cc(Br)ccc1OCc1ccccc1 was read as UCH37 DUB inh 1.
Screening Cc1cccc(C(=O)NC(=S)NNC(=O)c2cccs2)c1 returned UCH37 DUB inh 11, ALR inh 99*, Calb FLC 51, NALP1 yeast inh 7, ATG4B inh -5 and NLRP3 yeast inh 29.
O=C(NN=C1CCCc2ccccc21)c1cc([N+](=O)[O-])cc([N+](=O)[O-])c1 was read as UCH37 DUB inh 5.
For COc1cccc(C=NNC(=O)CNC(=O)/C=C\c2ccccc2)c1O the results were UCH37 DUB inh 5.
`O=C(CSCc1ccccc1)N1CCN(c2ccc(F)cc2)CC1` gave UCH37 DUB inh 2, ALR inh 88*, Calb FLC -5, NALP1 yeast inh -4, ATG4B inh -2 and NLRP3 yeast inh 2.
CCC(=O)N1CCc2cc(S(=O)(=O)CCC(=O)Nc3ccc(CC)cc3)ccc21 was read as UCH37 DUB inh 1, ALR inh -1, Calb FLC 2, NALP1 yeast inh 23, ATG4B inh -14 and NLRP3 yeast inh 8.
Screening COc1cc(C=Nn2c(SC)nnc(C(C)(C)C)c2=O)ccc1O returned UCH37 DUB inh 35*.
